For test [1], the target named is Type 1 fimbrin D-mannose specific adhesin (Escherichia coli K-12, UniProt P08191). The experiment in a line: Displacement of fluorescent tracer 3'-chloro-N-(2-(3-(3',6'-dihydroxy-3-oxo-3H-spiro[isobenzofuran-1,9'-xanthen]-5-yl)thioureido)ethyl)-4'-(alpha-D-mannopyranosyloxy)biphenyl-4-carboxamide from Escherichia coli F18 full-length FimH expressed in Escherichia coli HM125 assessed as dissociation constant incubated for 24 hrs by competitive binding based fluorescence polarization assay. The method in brief:
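Competitive FP with full-length FimH at 300 nM and tracer at 500 nM; ligand serially diluted from 5 mM final, or 50 μM for some mannosides, in 20 mM HEPES pH 7.4, 150 mM NaCl, 50 μg/mL BSA, 5% DMSO (10% for poorly soluble ligands, top 500 μM). Read after 24 h, Ex 485/Em 535 nm. KD from competitive binding model fit.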

A short description of test [2]: Displacement of fluorescent tracer 3'-chloro-N-(2-(3-(3',6'-dihydroxy-3-oxo-3H-spiro[isobenzofuran-1,9'-xanthen]-5-yl)thioureido)ethyl)-4'-(alpha-D-mannopyranosyloxy)biphenyl-4-carboxamide from Escherichia coli F18 FimH […] expressed in Escherichia coli HM125 assessed as dissociation constant incubated for 24 hrs by competitive binding based fluorescence polarization assay. The method in brief: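 Competitive FP: 50 nM FimH lectin domain and 50 nM mannoside-fluorescein tracer; ligand serially diluted from 500 μM final in 20 mM HEPES pH 7.4, 150 mM NaCl, 50 μg/mL BSA, 5% DMSO (10% for poorly soluble ligands). Read after 24 h equilibration, Ex 485/Em 535 nm. KD from analytical competitive binding model fit.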
A general note: Fluorescence polarisation rises when a labelled molecule tumbles more slowly, as on binding a larger partner.

In a further test the test system is Escherichia coli. The experiment in a line: Ratio of kd for displacement of fluorescent tracer 3'-chloro-N-(2-(3-(3',6'-dihydroxy-3-oxo-3H-spiro[isobenzofuran-1,9'-xanthen]-5-yl)thioureido)ethyl)-4'-(alpha-D-mannopyranosyloxy)biphenyl-4-carboxamide from Escherichia coli F18 full-length FimH expressed in Escherichia coli HM125 to kd for displacement of fluorescent tracer 3'-chloro-N-(2-(3-(3',6'-dihydroxy-3-oxo-3H-spiro[isobenzofuran-1,9'-xanthen]-5-yl)thioureido)ethyl)-4'-(alpha-D-mannopyranosyloxy)biphenyl-4-carboxamide from Escherichia coli F18 FimH lectin domain expressed in Escherichia coli HM125. The method in brief:
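Ratio of FP-derived KD for full-length FimH (300 nM protein, 500 nM tracer, ligand from 5 mM) over KD for lectin domain (50 nM each, ligand from 500 μM). Both in HEPES/NaCl/BSA buffer pH 7.4 with DMSO, 24 h equilibration, Ex 485/Em 535 nm, competitive binding model fit.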

Test [3] can be described thus: Binding affinity to Escherichia coli F18 FimH lectin domain expressed in Escherichia coli HM125 assessed as dissociation constant by isothermal titration calorimetry. The method in brief: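 ITC at 25 °C; protein dialyzed against 20 mM HEPES, 150 mM NaCl, pH 7.4, ligand dissolved in dialysate, 5% or 10% DMSO. Baselines corrected and peaks integrated, then global nonlinear regression fitting with confidence intervals.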

The values that follow come from ChEMBL document CHEMBL5500326, “Does size matter? - Comparing pyranoses with septanoses as ligands of the bacterial lectin FimH” (Eur J Med Chem, 2024).

Each structure is given as a SMILES string.

In general, Kd refers to the concentration at which binding is half-saturated.

Sequence of Type 1 fimbrin D-mannose specific adhesin (P08191 whole entry): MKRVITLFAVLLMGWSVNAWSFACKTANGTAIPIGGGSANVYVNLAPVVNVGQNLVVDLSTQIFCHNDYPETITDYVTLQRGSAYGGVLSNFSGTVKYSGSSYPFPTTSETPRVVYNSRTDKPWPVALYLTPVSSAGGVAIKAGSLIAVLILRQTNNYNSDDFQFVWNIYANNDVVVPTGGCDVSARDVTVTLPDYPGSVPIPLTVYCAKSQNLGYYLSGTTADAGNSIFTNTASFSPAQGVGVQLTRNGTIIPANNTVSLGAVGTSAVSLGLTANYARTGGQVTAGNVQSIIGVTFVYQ

Regarding `OC[C@H]1O[C@H](Oc2ccc(-c3ccccc3)cc2Cl)[C@@H](O)[C@@H](O)[C@@H]1O`, the Kd in test [1] (read-out: Kd) is 458 nM; in test [2] (read-out: Kd), 2.8 nM.
The corresponding values for `N#Cc1ccc(-c2ccc(O[C@H]3CO[C@H](CO)[C@@H](O)[C@H](O)[C@@H]3O)c(Cl)c2)cc1` are 6990 nM and 100 nM.
Consider `N#Cc1ccc(-c2ccc(CO[C@H]3CO[C@H](CO)[C@@H](O)[C@H](O)[C@@H]3O)cc2)cc1`, for which the Ratio with Escherichia coli stood at 43.8. Also, the Kd in test [1] (read-out: Kd) is 63100 nM; in test [2] (read-out: Kd), 1440 nM.
Turning to `OC[C@H]1O[C@H](Oc2ccc(-c3ccccc3)cc2)[C@@H](O)[C@@H](O)[C@@H]1O`, the Kd in test [2] (read-out: Kd) was determined as 15.1 nM.
Take `N#Cc1ccc(-c2ccc(O[C@H]3CO[C@H](CO)[C@@H](O)[C@H](O)[C@@H]3O)cc2)cc1`: the Kd in test [1] (read-out: Kd) was 42300 nM; in test [2] (read-out: Kd) it was 260 nM; in test [3], 838 nM.
Consider `NC(=O)c1ccc(-c2ccc(CO[C@H]3CO[C@H](CO)[C@@H](O)[C@H](O)[C@@H]3O)cc2)cc1`, for which, in the test on Escherichia coli, the Ratio is 42.7. Besides, the figures for the Kd in test [1] (read-out: Kd) and in test [2] (read-out: Kd) were 116000 nM and 2720 nM, respectively.
For `OC[C@H]1OC[C@H](OCc2ccc(-c3ccccc3)cc2)[C@@H](O)[C@@H](O)[C@@H]1O`, the Ratio with Escherichia coli stood at 19.3. Also, the Kd in test [1] (read-out: Kd) was 110000 nM; in test [2] (read-out: Kd) it was 5670 nM.
As to `N#Cc1ccc(-c2ccc(O[C@H]3O[C@H](CO)[C@@H](O)[C@H](O)[C@@H]3O)c(Cl)c2)cc1`, the Kd in test [1] (read-out: Kd) was determined as 84 nM; in test [2] (read-out: Kd) it was 0.5 nM.
For `NC(=O)c1ccc(-c2ccc(O[C@H]3O[C@H](CO)[C@@H](O)[C@H](O)[C@@H]3O)c(Cl)c2)cc1`, in that order: 86 nM and 0.3 nM.
For `CCCCCCCO[C@H]1CO[C@H](CO)[C@@H](O)[C@H](O)[C@@H]1O`, the Ratio with Escherichia coli is 16.4. Besides, the results for the Kd in test [1] (read-out: Kd) and in test [2] (read-out: Kd) were 31800 nM and 1940 nM, respectively.
As for `CCCCCCCO[C@H]1O[C@H](CO)[C@@H](O)[C@H](O)[C@@H]1O`, the Kd came to 3600 nM in test [1] (read-out: Kd) and 28.3 nM in test [2] (read-out: Kd).
With `OC[C@H]1OC[C@H](OCc2ccccc2)[C@@H](O)[C@@H](O)[C@@H]1O`, in the test with Escherichia coli, the Ratio was 5.2. The Kd in test [1] (read-out: Kd) came to 417000 nM; in test [2] (read-out: Kd), 80100 nM.
For the compound `CCCCCCCO[C@@H]1C[C@@H](O)[C@@H](O)[C@H](O)[C@@H](CO)O1`, the Kd result in test [1] and in test [2] was “Not Active” throughout.
Consider `NC(=O)c1ccc(-c2ccc(O[C@H]3O[C@H](CO)[C@@H](O)[C@H](O)[C@@H]3O)cc2)cc1`, for which the Kd in test [1] (read-out: Kd) was determined as 240 nM.
On to `NC(=O)c1ccc(-c2ccc(O[C@H]3CO[C@H](CO)[C@@H](O)[C@H](O)[C@@H]3O)c(Cl)c2)cc1`, for which the Kd in test [1] (read-out: Kd) worked out at 7340 nM; in test [2] (read-out: Kd) it was 120 nM.
With `N#Cc1ccc(-c2ccc(O[C@H]3O[C@H](CO)[C@@H](O)[C@H](O)[C@@H]3O)cc2)cc1`, the Kd in test [1] (read-out: Kd) is 208 nM.
In the case of `N#Cc1cccc(-c2ccc(CO[C@H]3CO[C@H](CO)[C@@H](O)[C@H](O)[C@@H]3O)c(Cl)c2)c1`, the Ratio in the test with Escherichia coli was determined as 24.7. Moreover, the figures for the Kd in test [1] (read-out: Kd) and in test [2] (read-out: Kd) were 35500 nM and 1440 nM, respectively.
As to `N#Cc1ccc(-c2ccc(CO[C@H]3CO[C@H](CO)[C@@H](O)[C@H](O)[C@@H]3O)c(Cl)c2)cc1`, the Ratio with Escherichia coli amounted to 29.1. In addition, the Kd is 37800 nM in test [1] (read-out: Kd) and 1300 nM in test [2] (read-out: Kd).
For `OC[C@H]1OC[C@H](Oc2ccc(-c3ccccc3)cc2Cl)[C@@H](O)[C@@H](O)[C@@H]1O`, the Kd was 6110 nM in test [1] (read-out: Kd) and 60 nM in test [2] (read-out: Kd).
In the case of `NC(=O)c1ccc(-c2ccc(CO[C@H]3CO[C@H](CO)[C@@H](O)[C@H](O)[C@@H]3O)c(Cl)c2)cc1`, the Ratio with Escherichia coli was 37.6. Also, the Kd in test [1] (read-out: Kd) worked out at 59400 nM; in test [2] (read-out: Kd) it was 1580 nM.
As for `OC[C@H]1OC[C@H](OCCCc2ccccc2)[C@@H](O)[C@@H](O)[C@@H]1O`, the Ratio in the test on Escherichia coli is 17.8. The results for the Kd in test [1] (read-out: Kd) and in test [2] (read-out: Kd) were 125000 nM and 7050 nM, respectively.
